Screening results from PubChem.
An excerpt weighted towards active compounds, which were near 1.3% of everything screened.
PP1 counter = blocks human PP1-alpha phosphatase, a PP5 counter-screen; actives 0.9% (n = 320,000); inhibition, % at 6.7 µM; purified PP1alpha, OMFP fluorescence;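 active means inhibition above the mean inhibition of all tested compounds plus 3 SD, computed separately for each screening campaign, cut at about 15% in these data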
Target sequence (P62136 whole entry, looked up): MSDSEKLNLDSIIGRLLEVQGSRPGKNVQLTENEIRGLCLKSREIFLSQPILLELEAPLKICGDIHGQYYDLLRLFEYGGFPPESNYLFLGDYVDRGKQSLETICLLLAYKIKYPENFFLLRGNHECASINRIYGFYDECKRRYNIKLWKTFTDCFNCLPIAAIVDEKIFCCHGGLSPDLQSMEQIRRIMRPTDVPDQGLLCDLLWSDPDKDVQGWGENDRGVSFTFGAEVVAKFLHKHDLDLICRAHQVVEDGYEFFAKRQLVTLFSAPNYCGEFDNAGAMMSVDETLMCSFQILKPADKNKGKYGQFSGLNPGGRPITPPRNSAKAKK
PP5 inh = inhibitors of human protein phosphatase 5 (PP5); purified PP5c, OMFP substrate fluorescence; inhibition, % at 6.7 µM; AID 1987; actives 0.18% (n = 320,000); P53041;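 active means inhibition above the campaign's mean inhibition across all tested compounds plus 3 SD, cut at about 9.5% in these data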;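 further: 0% = DMSO only and 100% = 100 µM cantharidin control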
NR2E3 ag-1 = agonists of human NR2E3 nuclear receptor; Q9Y5X4; CHO-S Gal4-NCOR/VP16-NR2E3 two-hybrid, luciferase; inhibition of corepressor binding, % at 3.98 µM; actives 0.35% (n = 360,000); AID 602229;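 active means inhibition above the mean of all tested compounds plus 3 SD, cut at about 70% in these data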;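 further: 0% = DMSO with NR2E3 transfected cells and 100% = cells lacking NR2E3 construct; higher means lower luciferase signal from less NR2E3 corepressor binding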
NR2E3 ag-2 = agonists of human nuclear receptor NR2E3. AID 2300. inhibition of corepressor binding, % at 4.78 µM. GST-NR2E3/biotin-RetCOR TR-FRET, 1536-well. Q9Y5X4. actives 0.12% (n = 320,000);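 active means percent inhibition above the cutoff of mean plus 3 SD of all tested compounds, set per screening campaign, cut at about 20% in these data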;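 further: 0% = DMSO wells and 100% = biotin wells as full block of FRET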
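Material: NR2E3–RetCOR corepressor complex / Incubation: Compound–protein incubation for 5 h at 4 °C / Dosing: compound at 4.8 µM, single dose / Detection: time-resolved FRET / Benchmarks: high control biotin, low control 0.6% DMSO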
PP1 inh confirm = human PP1 phosphatase inhibition, confirmation; shares compounds with PP1 counter; purified PP1alpha, OMFP substrate fluorescence; inhibition, % at 6.7 µM; actives 52% (n = 1,900);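 active means mean PP1 inhibition above a set limit taken from the earlier primary screen, cut at about 15% in these data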
PP5 counter = PP5 phosphatase inhibition, counter-screen for PP1 inhibitors. shares compounds with PP1 counter. purified PP5c, OMFP fluorescence. inhibition, % at 6.7 µM. actives 4% (n = 1,900). AID 2360;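 active means mean PP5 inhibition over triplicate wells above about 9.5% taken from the earlier PP1 screen, limit read from the data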
Starred values were filed as active, the others as inactive; · = not tested or not shown; ! = a repeat was not active.

SMILES | PP1 counter | PP5 inh | NR2E3 ag-1 | NR2E3 ag-2 | PP1 inh confirm | PP5 counter
COc1cccc(CNc2nc(NCC3CC3)nc3ccsc23)c1OC | · | · | 22 | · | · | ·
C=CCOc1ccccc1CN(C(=O)CCl)c1ccc2c(c1)OCO2 | 12 | 1 | -13 | -2 | · | ·
CC1CCCCN1S(=O)(=O)c1ccc(C(=O)Nc2nnc(-c3ccccn3)o2)cc1 (centres undefined) | 23* | 4 | -25 | 3 | 22* | 1
COc1ccc(CCNc2ccc(N3C(=O)CC(C)C3=O)cc2[N+](=O)[O-])cc1 (centres undefined) | -1 | 1 | -7 | 1 | · | ·
O=C(c1cc(COc2ccc(-n3cncn3)cc2)on1)N1CCCC1 | 1 | -4 | -11 | 1 | · | ·
C=CCn1c(=NC(=O)c2cccs2)sc2cccc(OC)c21 | 0 | 0 | -58 | 3 | · | ·
CCOC(=O)CNC(=O)C1(NC(=O)CNC(=O)OCc2ccccc2)CCCC1 | · | · | -11 | · | · | ·
Cc1cc(-c2csc(NC(=O)c3ccc(=O)[nH]c3)n2)c(C)n1Cc1ccccc1 | 28* | -1 | -18 | 0 | 14 | -2
Nc1ccc2c3c(ccc([N+](=O)[O-])c13)CC2 | · | · | -41 | · | · | ·
CN(CCCS(=O)(=O)[O-])c1ccc(/C=C/c2ccc3ccccc3[n+]2C)cc1 | · | · | -7 | · | · | ·
NS(=O)(=O)c1cccc(NC(=O)CSc2nc3nc(-c4cccs4)cc(C(F)(F)F)c3c(=O)[nH]2)c1 | 27* | 4 | 10 | 12 | 21* | 2
C=CCOc1cccc(C2C(C(=O)c3ccc(C)o3)=C(O)C(=O)N2c2nccs2)c1 (centres undefined) | 22* | -1 | -5 | 12 | 15* | -2
CCCCc1cc(=O)oc2cc(OC(C)C(=O)NCC3CCC(C(=O)O)CC3)c(Cl)cc12 (centres undefined) | 54* | 2 | -32 | 2 | -3 | -4
N[C@@H](Cc1cc(I)c(Oc2ccc(O)c(I)c2)c(I)c1)C(=O)O | 28*! | 1 | -39 | 1 | 15 | -6
O=C(N/N=C/c1cccc(O)c1)c1cc(-c2ccc3c(c2)OCO3)n[nH]1 | -1 | 5 | -47 | -1 | · | ·
NC(=O)NC(CC(=O)N1CCc2ccccc2C1)c1ccc(Cl)cc1 (centres undefined) | -3 | 0 | -20 | 4 | · | ·
O=C(Nc1nnc(-c2ccccc2Cl)o1)c1nc2ccccc2s1 | 40* | 0 | 22 | 0 | 31* | -1
O=C(O)C1Nc2ccc(OC(F)(F)F)cc2C2C=CCC12 (centres undefined) | 22* | -1 | · | 4 | 4 | -1
O=C(Nc1ccccc1)c1ccc2nc(-c3ccco3)c(-c3ccco3)nc2c1 | 21* | 5 | -18 | 0 | 7 | -1
c1cc2c3c(cccc3c1)NC1(CCCCCC1)N2 | 21* | 1 | -7 | 0 | 21* | 7
CCN(CC)CCOC(=O)c1ccc(N/C=C(/C#N)c2nc(-c3ccc(OC)cc3)cs2)cc1 | 60* | 1 | 3 | -2 | 6 | -1
O=C(NCCC1=CCCCC1)c1ccc(Cl)c(S(=O)(=O)N2CCOCC2)c1 | 1 | -1 | 10 | 0 | · | ·
CCN(CC)C(=O)[C@H]1CC(CC(=O)NCCCOC)C(=O)N2CCc3c([nH]c4ccccc34)[C@]12C (some centres undefined) | · | · | -33 | · | · | ·
CN(CC(=O)Nc1cccc(F)c1)C(=O)c1ccc(N2CCOCC2)c([N+](=O)[O-])c1 | -1 | 0 | 9 | 3 | · | ·
Nc1cc(=O)[nH]c(SCC(=O)N2N=C(c3ccc(Cl)cc3)CC2c2ccco2)n1 (centres undefined) | 20* | 4 | -4 | -2 | 10 | -4
SMILES | PP1 counter | PP5 inh | NR2E3 ag-1 | NR2E3 ag-2 | PP1 inh confirm | PP5 counter
CCCCC(=O)NC(c1ccc(Cl)cc1)c1ccc2cccnc2c1O (centres undefined) | 32* | 4 | 0 | -4 | 21* | -5
O=C(NCCCc1ccccc1)c1cc([N+](=O)[O-])ccc1Cl | -3 | 1 | -6 | 6 | · | ·
COC(=O)C1=C(C)N(Cc2ccccc2)C(=NCc2cccc(C(F)(F)F)c2)N[C@H]1c1cccc(F)c1 | 18* | 5 | 36 | 0 | -4 | 3
COCc1nnc(NC(=O)c2ccc(S(=O)(=O)N3CCOCC3)cc2)o1 | -3 | 5 | -1 | 2 | · | ·
COc1ccccc1CN1C(=O)C(C)ON=C1c1ccccc1F (centres undefined) | · | · | -57 | · | · | ·
CC1(C(=O)NS(=O)(=O)c2ccc(C#N)cc2)CCN1C(=O)C1(c2ccccc2)CCCC1 (centres undefined) | · | · | 6 | · | · | ·
COc1ccc(CC(=O)Nc2cc(S(=O)(=O)N3CCOCC3)ccc2N2CCOCC2)cc1OC | · | · | 3 | · | · | ·
C#CCOCCOCCOCCNc1nc(N2CCN(C(=O)CCCCCCCCCCNC(=O)Cn3cc(C[C@@H](C)O)nn3)CC2)nc(N2CCN(C(=O)CCCCCCCCCCNC(=O)[C@H](CCCCN)n3cc(C[C@@H](C)CC)nn3)CC2)n1 | 38* | 5 | -16 | 0 | 31* | 1
C#CCOCCOCCOCCNc1nc(N2CCN(C(=O)CCCCCCCCCCNC(=O)[C@H](CO)n3cc(CCCSC)nn3)CC2)nc(N2CCN(C(=O)CCCCCCCCCCNC(=O)[C@H](CO)n3cc(CCCSC)nn3)CC2)n1 | 30* | 2 | -29 | 5 | 22* | 4
Cc1cccc(C)c1Nc1nnc(SCC(=O)c2ccc(Br)s2)s1 | 5 | 2 | -20 | 0 | · | ·
Cn1c(N)c(C(=O)COC(=O)c2ccc3c(c2)C(=O)N(c2ccc(Cl)cc2)C3=O)c(=O)n(C)c1=O | -3 | 0 | -37 | -2 | · | ·
C/C=C\C=C/C(=O)Nc1cccc(C2=NOC3(C2)C[C@@H](C(N)=O)N(C(=O)/C=C/C=C\C)C3)c1 (some centres undefined) | 31* | 4 | -3 | 1 | 14 | -1
CCOc1cc(Br)cc(/C=N/NC(=O)c2cccnc2)c1O | 22* | 2 | -6 | -1 | 19* | -4
CCN(CC)c1ccc(-c2nn3c(-c4n[nH]c5c4CCC5)nnc3s2)cc1 | 22* | 4 | 1 | 1 | 31* | 1
COc1ccc(N2CCN(C(=O)CSc3ncnc4scc(-c5ccc(C)cc5)c34)CC2)cc1 | 26* | 3 | -2 | 0 | 19* | 1
CCOc1ccc(CCNC(=O)CSCC(=O)Nc2ccc(OC)cc2)cc1OCC | -3 | -2 | 11 | 2 | · | ·
CCOC(=O)c1ccc(CNCc2ccc(Br)cc2)cc1 | 2 | -1 | -15 | -1 | · | ·
CC(=O)c1ccc(NC(=S)NC(=O)/C=C/c2ccco2)cc1 | 23* | 2 | -40 | 0 | 29* | -6
CCc1ccc([C@@H]2CC=C(C(=O)O)[C@H](c3ccc(C)cc3)N2S(=O)(=O)c2ccc(C)cc2)cc1 | · | · | 46 | · | · | ·
